Source: PubChem
sEH act = soluble epoxide hydrolase activators, primary screen, biochemical, human sEH | Bifunctional epoxide hydrolase 2 (Homo sapiens), P34913 | purified human sEH enzymatic activity, activator screen | activation, % at 2 µM | 91,000 tested, 0.04% active; in the data active = activation above about 37%
HIV Rev-RRE inh = HIV-1 Rev-RRE binding inhibitors, primary screen, biochemical, FRET, protein-RNA interaction. P05866. Rev peptide-RRE RNA binding. inhibition, % at 8 µM. 97,000 tested, 0.79% active;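 active = inhibition above the screen-wide mean plus 3 SD, cut at about 35% in these data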
Target sequence (P05866 whole entry, looked up): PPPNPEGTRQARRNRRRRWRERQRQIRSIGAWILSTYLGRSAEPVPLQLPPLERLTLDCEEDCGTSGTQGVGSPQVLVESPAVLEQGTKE
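Test system – labelled RRE RNA duplex and labelled Rev peptide · Signal – fluorescein-to-Cy5 FRET, 480 nm excitation · Evaluation – % inhibition of FRET ratio versus controls · Benchmarks – DMSO low control, neomycin B high control · Incubation – 5 min RNA-compound premix plus 15 min binding step, 25 °C · Medium – HEPES pH 7.5 salt buffer with EDTA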
ERa coact inh = ERα–SRC-1 coactivator interaction inhibitors, primary screen, biochemical, TR-FRET, ERα LBD, estradiol-bound | Estrogen receptor (Homo sapiens), P03372 | TR-FRET ER-alpha LBD / SRC-1 peptide | inhibition, % at 25.6 µM | 86,000 tested, 1.7% active | AID 629, 2007; in the data active = inhibition above about 50%
sEH inh = soluble epoxide hydrolase inhibitors, primary screen, biochemical, human sEH; 91,000 tested, 0.34% active; recombinant human sEH enzymatic activity assay; inhibition, % at 2 µM; in the data active = inhibition above about 80%
ERa SRC1 pot = enhancers of ERα–SRC-1 coactivator binding, primary screen, biochemical, TR-FRET, ERα LBD, low estradiol; Estrogen receptor (Homo sapiens), P03372; TR-FRET ERalpha-LBD/SRC-Cy5 coactivator binding, 2 h; 100 = basal binding, no effect; coactivator binding (% of control), % at 25.6 µM; 86,000 tested, 1.3% active; in the data active = activity above about 200%;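 note: binding measured in presence of low estradiol as agonist stimulus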
ERb SRC1 inh = inhibitors of ERβ-SRC1 coactivator interaction, primary screen, biochemical, TR-FRET, ERβ LBD, SRC-1 peptide; Estrogen receptor beta (Homo sapiens), Q92731; TR-FRET ER-beta LBD / SRC1-Cy5 peptide binding; receptor agonist-loaded with 1 µM estradiol; inhibition, % at 25.6 µM; 86,000 tested, 1.3% active; AID 633, 2007;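 active = compounds whose percent inhibition of the receptor-coactivator binding signal exceeds about 50% in the single-dose screen, limit read from the data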
Target sequence (Q92731 whole entry, looked up, the tested form may be a part): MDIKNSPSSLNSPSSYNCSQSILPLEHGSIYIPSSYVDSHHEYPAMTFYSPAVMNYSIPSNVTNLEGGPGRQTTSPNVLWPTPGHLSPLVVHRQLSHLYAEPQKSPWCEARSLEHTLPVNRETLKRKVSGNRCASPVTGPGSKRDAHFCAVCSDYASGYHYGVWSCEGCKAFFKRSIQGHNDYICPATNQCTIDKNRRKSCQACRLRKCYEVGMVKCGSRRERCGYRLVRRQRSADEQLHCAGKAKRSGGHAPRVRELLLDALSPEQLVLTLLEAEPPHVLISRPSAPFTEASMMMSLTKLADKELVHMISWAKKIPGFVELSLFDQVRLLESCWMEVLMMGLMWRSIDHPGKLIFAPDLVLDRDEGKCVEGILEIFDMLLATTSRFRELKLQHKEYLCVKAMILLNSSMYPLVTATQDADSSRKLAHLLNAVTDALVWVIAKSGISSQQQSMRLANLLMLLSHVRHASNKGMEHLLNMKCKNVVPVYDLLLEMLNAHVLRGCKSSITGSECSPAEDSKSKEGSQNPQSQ
Large screens that a line does not name were inactive; [ ] = remark or other dose. In the library only some 3.5% were active in any assay of this set; here they are far more common.

COC(=O)c1sccc1NC(=O)c1sccc1C	none
Cc1cc(=O)n2c3ccccc3n(CC(O)CN3CCCCC3)c2c1C#N (configuration not stated)	none (no result: ERa coact inh, ERa SRC1 pot, ERb SRC1 inh)
COc1ccc(-c2ccc(-c3noc(-c4ccccc4C)n3)c(OC)n2)cc1	ERa SRC1 pot 230.1[fluorescence artefact?]
Cc1ccc(CN2C(=O)CCC2C(=O)NCc2ccco2)cc1 (configuration not stated)	none
CCN(CC)c1ccc(/C=c2\sc3nnc(-c4ccccc4Cl)n3c2=O)cc1	HIV Rev-RRE inh 134[fluorescence artefact?]
CC12CN3CC(C)(CN(C1)C3c1ccccc1Cl)C2O (configuration not stated)	none (no result: ERa coact inh, ERa SRC1 pot, ERb SRC1 inh)
COc1cc(NCCCC(C)N)c2ncccc2c1 (configuration not stated)	ERa coact inh 70[fluorescence artefact?], ERb SRC1 inh 90[fluorescence artefact?]
CCCCC(CC)CNC(=O)C1CCCN(S(=O)(=O)c2cnc[nH]2)C1 (configuration not stated)	sEH inh 83
O=S(=O)(c1cccc(-c2cn3cccnc3n2)c1)N1CCOCC1	none (no result: sEH act, HIV Rev-RRE inh, sEH inh)
Cc1cc(Cl)c(S(=O)(=O)N2CCCCCC2)cc1OCC(N)=O	none
CCOC(=O)[C@@H]1CCNC[C@@H]1c1ccccc1	HIV Rev-RRE inh 141.4[fluorescence artefact?] (no result: sEH act, sEH inh)
NC(=O)c1ccc2c(c1)OCCO2	none
CCOCN(C(=O)Cn1c(CO)nc2ccccc21)c1c(C)cccc1CC	none
Cc1cccc(CN2C(=O)N/C(=C/c3cc(C)n(-c4cc(C)ccn4)c3C)C2=O)c1	none (no result: ERa coact inh, ERa SRC1 pot, ERb SRC1 inh)
CCOC(=O)c1cc2sc(C)cc2n1CC(=O)N(CC)CC	none
O=C(Cn1nnc(-c2ccc(N3CCOCC3)cc2)n1)OC1CCCCC1	ERa SRC1 pot 208
c1ccc(Nc2nc(N3CCCCC3)nc(N3CCNCC3)n2)cc1	none (no result: ERa coact inh, ERa SRC1 pot, ERb SRC1 inh)
Cc1cc(C(=O)Nc2sc3c(c2C#N)CCC3)no1	ERa coact inh 53.1[fluorescence artefact?], ERb SRC1 inh 63.9
O=C1Nc2ccccc2C12OCCS2 (configuration not stated)	ERb SRC1 inh 54 (no result: sEH act, HIV Rev-RRE inh, sEH inh)
CCOc1ccc(C(C)=O)cc1Cn1nc(C(=O)O)c2ccccc2c1=O	ERa SRC1 pot 252
CC(C)NC(=O)c1sc2nc3c(c(-c4cccs4)c2c1N)CN(C)CC3	none (no result: ERa coact inh, ERa SRC1 pot, ERb SRC1 inh)
COc1ccc(Oc2ncnc3c2oc2ccc(Br)cc23)cc1	ERa SRC1 pot 416 (no result: sEH act, HIV Rev-RRE inh, sEH inh)
COc1cc(-c2nnc3n2N=C(c2ccccc2)CS3)cc(OC)c1OC	none
CCCOc1cc(C)c(S(=O)(=O)NCCOC)cc1C	none
CCc1cc(=O)oc2cc(C)cc(OC(=O)c3ccco3)c12	none
CCOC(=O)C1=C(c2ccccc2)NC(SCC(=O)NC2CCCCC2)=C(C#N)C1c1ccco1 (configuration not stated)	ERa SRC1 pot 364.2[fluorescence artefact?]
Cc1cccc2c1-c1sc(C(=O)Nc3nccs3)cc1CO2	sEH act 53
COc1cc(-c2nc(-c3ccc(NC(=O)c4ccc(Br)o4)cc3)no2)cc(OC)c1OC	ERa coact inh 71.5[fluorescence artefact?], ERa SRC1 pot 226.5[fluorescence artefact?]
COc1ccc(C2C(C(C)=O)=C(C)N=c3s/c(=C/c4ccc5c(c4)OCO5)c(=O)n32)cc1 (configuration not stated)	HIV Rev-RRE inh 43.6
CCCn1c(C)cc(=O)c2cc(NC(=O)c3cnccn3)ccc21	ERa SRC1 pot 226.1[fluorescence artefact?] (no result: sEH act, sEH inh)
Cc1ccc(C(=O)NCCc2nnc(SCC(=O)Nc3nc(-c4ccccc4)cs3)n2C)cc1	none
CSc1nc(N)c(C#N)c(-c2ccc(Cl)cc2)c1C#N	ERa SRC1 pot 255[fluorescence artefact?] (no result: sEH act, sEH inh)
CCN(CC)c1ccc(/C=c2/sc3nnc(-c4ccccc4C)n3c2=O)cc1	HIV Rev-RRE inh 118[fluorescence artefact?], ERa SRC1 pot 413[fluorescence artefact?]
CC1(C)Cc2nc3oc4c(=S)nc[nH]c4c3cc2CO1	none (no result: sEH act, HIV Rev-RRE inh, sEH inh)
COc1[nH]c(/N=C/c2ccccc2)c(C#N)c1C#N	HIV Rev-RRE inh 38.0
C/C(N)=C(/C#N)C(=O)CSc1nnc(Nc2c(C)cccc2C)s1	ERa coact inh 87[fluorescence artefact?], ERb SRC1 inh 93[fluorescence artefact?] (no result: sEH act, HIV Rev-RRE inh, sEH inh)
CCOc1ccc2[nH]c(=O)c(CN(Cc3ccco3)Cc3nnnn3Cc3ccccc3)cc2c1	none (no result: sEH act, sEH inh)
CCOC(=O)c1c(C)oc2ccc(O)c(CN(C)C)c12	none
NC(=O)COC(=O)CCCc1c[nH]c2ccccc12	none
CCCC(=O)NC1C2CC3CC(C2)CC1C3 (configuration not stated)	ERa coact inh 83[fluorescence artefact?]
CCn1c(C(=O)N2CCC(C(=O)NCCCSC3CCCCC3)CC2)cc2sccc21	sEH inh 96
COc1cc(S(=O)(=O)n2c(C)nc3ccccc32)ccc1F	none
Cc1oc2cc(O)cc(C)c2c(=O)c1-c1cnn(-c2ccccc2)c1	ERa SRC1 pot 236[fluorescence artefact?]
Cn1ccnc1C(O)c1ccco1 (configuration not stated)	none
Cc1cccc(N/C=C/c2onc(C)c2[N+](=O)[O-])c1	HIV Rev-RRE inh 95.1[fluorescence artefact?]
O=C(Nc1sc2c(c1C(=O)O)CCC2)c1ccccc1	ERa coact inh 79[fluorescence artefact?], ERb SRC1 inh 76
COCc1cc(C)nc(SCC(=O)Nc2ccc(C)c(C)c2)c1C#N	ERa SRC1 pot 207.8[fluorescence artefact?] (no result: sEH act, HIV Rev-RRE inh, sEH inh)
CCCCOC(=O)CSc1nc(N)c(C#N)c(-c2ccc(OCC)cc2)c1C#N	ERa coact inh 51[fluorescence artefact?], ERa SRC1 pot 215[fluorescence artefact?], ERb SRC1 inh 76[fluorescence artefact?]
CC1(C)Cc2ccccc2C(=O)N1	none
S=C(N=Nc1ccccc1)NNc1ccccc1	none (no result: sEH act, HIV Rev-RRE inh, sEH inh)
CCOC(=O)C1CCN(S(=O)(=O)Cc2ccccc2)C1=O (configuration not stated)	ERb SRC1 inh 68.2[fluorescence artefact?]
O=C(Nc1ccc2nn(-c3ccccc3)nc2c1)c1ccc(Br)o1	ERa coact inh 56, ERa SRC1 pot 207 (no result: sEH act, HIV Rev-RRE inh, sEH inh)
O=C(Nc1cc(C(F)(F)F)ccc1N1CCOCC1)C1Cc2ccccc2CN1C(=O)c1ccco1 (configuration not stated)	ERa coact inh 91[fluorescence artefact?], ERb SRC1 inh 55
COC(=O)c1ccc(Sc2ccc(Cl)cc2)c(N)c1	none
Cc1cccc2cc(C#N)c(SCC(=O)Nc3ccccc3N3CCOCC3)nc12	ERa SRC1 pot 295.1[fluorescence artefact?]
Cc1ccc(-c2nn3c(C)nnc3s2)cc1NC(=O)c1ccc(-c2cccc(Cl)c2)o1	ERa coact inh 66.2
Clc1ccccc1-c1nnc2sc(CCc3ccccc3)nn12	none
CCCCn1c(=N)n(CC(O)COc2cccc(C)c2)c2ccccc21 (configuration not stated)	none
